We go through 24 compounds from ChEMBL document CHEMBL1122953, “Synthesis and antiarrhythmic and parasympatholytic properties of substituted phenols. 3. Modifications to the linkage region (region 3)” (1985).

Active and inactive are the calls of the source. No cut-off for these calls is given here.

Assay [1] is filed under the species Canis familiaris. The assay is described as follows: Antiarrhythmic activity estimated by using the ouabain intoxicated dog model and the active dose of base in ouabain dog was reported. Format: functional, Canis lupus familiaris, Heart. The gist of the method:
(§1)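 Dogs; ECG lead II recorded. Ouabain given iv as boluses of 40 µg/kg, then 20 µg/kg 30 min later, then 10 µg/kg every 15 min until a stable ventricular arrhythmia (>95% ectopic ventricular complexes) persisted 15 min. Test drug infused iv at 0.5 mg/kg per min until normal sinus rhythm held at least 10 min. Active dose is the mean of experiments ± SEM.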

For a further assay, the species on record is Cavia porcellus. The assay can be described thus: Parasympatholytic activity and the % inhibition of guinea pig ileum contractile force at 4 mg/L of base was reported. Format: functional. The gist of the method: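 Isolated guinea pig ileum, electrically stimulated so contraction comes from acetylcholine released by postganglionic parasympathetic nerves. After about 60 min equilibration, tension was measured just before and during the steady-state response to drug at 4 mg/L. Result is % inhibition of contractile force.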

For assay [2], the species on record is Canis familiaris. The assay is described as follows: Antiarrhythmic activity estimated by using the ouabain intoxicated dog model and the active dose of base in ouabain dog was reported; Not effective. Format: functional, organism-based. The following applies: Canis lupus familiaris; Heart. The procedure, abridged: as §1
Assay [3] is filed under the species Canis familiaris. The assay is described as follows: Dose at which ouabain dog failed to produce normal sinus rhythm. Format: functional, Canis lupus familiaris. The procedure, abridged: as §1
For assay [4], the system named is Canis familiaris. The assay is described as follows: Antiarrhythmic activity estimated by using the ouabain intoxicated dog model and the active dose of base in ouabain dog was reported at a dose of 20 mg/kg; Not effective. Format: functional, organism-based. Further details: dose 20 mg/kg. The following applies: Canis lupus familiaris, Heart. The gist of the method:
as §1

The species entered for assay [5] is Canis familiaris. The assay can be described thus: Dose at which ouabain dog caused ventricular flutter. In kind it is functional, Canis lupus familiaris, Heart. The procedure, abridged:
as §1

Assay [6] relates to Canis familiaris. The assay can be described thus: Antiarrhythmic activity estimated by using the ouabain intoxicated dog model and the active dose of base in ouabain dog was reported. at a dose of 10 mg/kg; Not effective. Format: functional, organism-based. Further details: dose 10 mg/kg. To be noted: Canis lupus familiaris, Heart. The gist of the method:
as §1

Turning to `Cc1cccc(C)c1NC(=O)c1cc(CN2CCCC2)c(O)c(CN2CCCC2)c1`, the Dose in the assay listed under Canis familiaris [1] was 4.5 mg/kg.

In the case of `O=S(=O)(Nc1cc(CN2CCCC2)c(O)c(CN2CCCC2)c1)c1ccccc1`, the Dose in the assay listed under Canis familiaris [1] is 10 mg/kg.

With `O=C(Nc1cc(CN2CCCC2)c(O)c(CN2CCCC2)c1)c1ccccc1`, in the assay listed under Canis familiaris [1], the Dose was 3.4 mg/kg.

Usually Inhibition stands for the share of the control response that was lost under treatment. Low values mean little suppression, high ones strong suppression. For the compound `COc1ccc(C(=O)c2cc(CN3CCCC3)c(O)c(CN3CCCC3)c2)cc1`, the Dose in the assay filed under Canis familiaris [1] was 4.5 mg/kg. In the assay listed under Cavia porcellus, this compound returned an Inhibition of 12%.

Consider `O=C(c1ccccc1)c1cc(CN2CCCC2)c(O)c(CN2CCCC2)c1`, for which the Dose in the assay listed under Canis familiaris [1] is 2.4 mg/kg. Moreover, the Inhibition in the assay listed under Cavia porcellus is reported as 9%.

Consider `O=C(Nc1cc(CN2CCOCC2)c(O)c(CN2CCOCC2)c1)c1ccccc1`, for which, in the assay filed under Canis familiaris [1], the Dose is 16.5 mg/kg.

For the compound `O=C(Nc1cc(CN2CCCCC2)c(O)c(CN2CCCCC2)c1)c1ccccc1`, the Dose in the assay listed under Canis familiaris [1] was 3 mg/kg. This compound had an Inhibition in the assay filed under Cavia porcellus of 33%.

`CC(C)N(CCC(C(N)=O)(c1ccccc1)c1ccccn1)C(C)C` (configuration not stated) [DISOPYRAMIDE]: the Dose in the assay filed under Canis familiaris [1] was 4.4 mg/kg. This compound gave an Inhibition in the assay filed under Cavia porcellus of 81%.

On to `Cl.Oc1c(CN2CCCC2)cc(Cc2ccccc2)cc1CN1CCCC1`, for which the DOSE result in the assay filed under Canis familiaris [2] is “inactive”. In addition, the Inhibition in the assay listed under Cavia porcellus was 14.3%.

As for `Cc1cccc(C)c1C(=O)Nc1cc(CN2CCCC2)c(O)c(CN2CCCC2)c1`, in the assay listed under Canis familiaris [1], the Dose was 3.2 mg/kg.

In the case of `O=C(Nc1ccccc1)c1cc(CN2CCCC2)c(O)c(CN2CCCC2)c1`, the Dose in the assay listed under Canis familiaris [1] was 2.8 mg/kg. The compound further registered an Inhibition in the assay filed under Cavia porcellus of 31%.

As for `Oc1c(CN2CCCC2)cc(Nc2ccccc2)cc1CN1CCCC1`, the Dose in the assay listed under Canis familiaris [1] was 5 mg/kg; in the assay listed under Canis familiaris [3], 17.5 mg/kg.

`Cl.Oc1c(CN2CCCC2)cc(OCc2ccccc2)cc1CN1CCCC1`: the Dose in the assay listed under Canis familiaris [1] is 2 mg/kg. Moreover, in the assay listed under Cavia porcellus, the Inhibition is 62%.

On to `Cc1ccccc1C(=O)Nc1cc(CN2CCCC2)c(O)c(CN2CCCC2)c1`, for which the Dose in the assay filed under Canis familiaris [1] was 2.7 mg/kg.

As for `O=C(Nc1nccs1)c1cc(CN2CCCC2)c(O)c(CN2CCCC2)c1`, the DOSE entry in the assay on Canis familiaris [4] was “inactive”.

With `O=C(/C=C/c1ccccc1)Nc1cc(CN2CCCC2)c(O)c(CN2CCCC2)c1`, the Dose in the assay filed under Canis familiaris [5] was 8 mg/kg; in the assay filed under Canis familiaris [1], 14 mg/kg.

Take `O=C(Nc1ccccc1)Nc1cc(CN2CCCC2)c(O)c(CN2CCCC2)c1`: the Dose in the assay listed under Canis familiaris [1] was 3.6 mg/kg.

With `Cc1ccccc1NC(=O)c1cc(CN2CCCC2)c(O)c(CN2CCCC2)c1`, the Dose in the assay filed under Canis familiaris [1] was 2.9 mg/kg.

With `CN(C(=O)c1ccccc1)c1cc(CN2CCCC2)c(O)c(CN2CCCC2)c1`, the Dose in the assay listed under Canis familiaris [1] was 16.2 mg/kg. The same compound had an Inhibition in the assay listed under Cavia porcellus of 5%.

As for `C=C[C@H]1CN2CC[C@H]1C[C@@H]2[C@@H](O)c1ccnc2ccc(OC)cc12` [QUINIDINE], the Dose in the assay listed under Canis familiaris [1] is 10.5 mg/kg. For the same compound, the Inhibition in the assay listed under Cavia porcellus was determined as 62%.

Take `O=C(c1cc(CN2CCCC2)c(O)c(CN2CCCC2)c1)c1cc(CN2CCCC2)c(O)c(CN2CCCC2)c1`: the DOSE entry with Canis familiaris [6] is “inactive”.

For the compound `Oc1c(CN2CCCC2)cc(Nc2ncnc3ccccc23)cc1CN1CCCC1` [CHANGROLIN], the Dose in the assay listed under Canis familiaris [1] was 5.5 mg/kg. The same compound returned an Inhibition in the assay filed under Cavia porcellus of 43%.

Consider `CCN(CC)CCNC(=O)c1ccc(N)cc1.Cl` [PROCAINAMIDE HYDROCHLORIDE], for which the Dose in the assay filed under Canis familiaris [1] was 29 mg/kg. For the same compound, the Inhibition in the assay filed under Cavia porcellus stood at 0%.

On to `O=C(c1ccc(Cl)cc1)c1cc(CN2CCCC2)c(O)c(CN2CCCC2)c1`, for which the Dose in the assay filed under Canis familiaris [1] is 4.8 mg/kg.
